Measurements: ChEMBL document CHEMBL4390654, “Microwave-assisted solid-phase synthesis of antisense acpP peptide nucleic acid-peptide conjugates active against colistin- and tigecycline-resistant E. coli and K. pneumoniae” (Eur J Med Chem, 2019)
Peptide text beside a SMILES is read from it. * marks the point of attachment. X3 = CC[C@H](C)[C@@H](C(=O)*)N(C(=O)[C@H](CCCNC(=N)N)NC(=O)CCCCCNC(=O)[C@@H](N)CCCNC(=N)N)C(=O)[C@H](CCCNC(=N)N)NC(=O)CCCCCNC(=O)[C@@H](N)CCCNC(=N)N

Experiments:
[1] = test system: Escherichia coli; assay: Antibacterial activity against multi-drug resistant Escherichia coli NMI 3548/14 assessed as reduction in microbial growth incubated for 20 hrs; format: functional
How it was run: (§1)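 Broth microdilution MIC (modified Hancock protocol) in non-binding polystyrene plates. Inoculum ~2 × 10^5 CFU/mL in Mueller-Hinton broth with Mg²⁺ and Ca²⁺ at 4 mg/L each. Compounds dissolved in water, diluted in 0.01% acetic acid/0.2% BSA (final), added as 10× stocks. Covered plates incubated 20 h at 35 °C (± 2 °C) with 220 rpm circular shaking before MIC read.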

[2] = test system: Escherichia coli; assay: Antibacterial activity against NDM-5 producing multi-drug resistant Escherichia coli NMI 636/15 ST405 assessed as reduction in microbial growth incubated for 20 hrs; format: functional; settings: NMI 636/15 ST405, 20 h; how it was run: as §1
[3] = test system: Escherichia coli; assay: Antibacterial activity against NDM-1 producing multi-drug resistant Escherichia coli NMI 5428/11 ST410 assessed as reduction in microbial growth incubated for 20 hrs; format: functional; settings: NMI 5428/11 ST410, 20 h; how it was run: as §1
[4] = test system: Acinetobacter baumannii; assay: Antibacterial activity against Acinetobacter baumannii ATCC 19606 assessed as reduction in microbial growth incubated for 20 hrs; format: functional
How it was run: (§2)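 Broth microdilution MIC after a modified Hancock protocol for cationic peptides, in non-binding polystyrene plates. Inoculum ~2 × 10^5 CFU/mL in Mueller-Hinton broth with Mg²⁺ and Ca²⁺ at 4 mg/L each. Compounds dissolved in water, diluted in 0.01% acetic acid, 0.2% BSA (final), added as 10× aliquots. Covered plates incubated 20 h at 35 °C (± 2 °C) with shaking at 220 rpm. MIC read as lowest inhibiting concentration.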

[5] = test system: Klebsiella pneumoniae; assay: Antibacterial activity against multi-drug resistant Klebsiella pneumoniae NMI 2697/14 assessed as reduction in microbial growth incubated for 20 hrs; format: functional; how it was run: as §1
[6] = test system: Pseudomonas aeruginosa; assay: Antibacterial activity against multi-drug resistant Pseudomonas aeruginosa NMI 506/17 assessed as reduction in microbial growth incubated for 20 hrs; format: functional; how it was run: as §1
[7] = test system: Escherichia coli; assay: Antibacterial activity against Escherichia coli lacking a functional SbmA assessed as reduction in microbial growth incubated for 20 hrs; how it was run: as §2
[8] = test system: Klebsiella pneumoniae; assay: Antibacterial activity against Klebsiella pneumoniae ATCC 13883 assessed as reduction in microbial growth incubated for 20 hrs; format: functional; how it was run: as §2
[9] = test system: Klebsiella pneumoniae; assay: Antibacterial activity against multi-drug resistant Klebsiella pneumoniae NMI 3081/09 assessed as reduction in microbial growth incubated for 20 hrs; format: functional; how it was run: as §1
[10] = test system: Pseudomonas aeruginosa; assay: Antibacterial activity against Pseudomonas aeruginosa ATCC 27853 assessed as reduction in microbial growth incubated for 20 hrs; format: functional; how it was run: as §2
[11] = test system: Acinetobacter baumannii; assay: Antibacterial activity against Acinetobacter baumannii NMI 3658/17 assessed as reduction in microbial growth incubated 20 hrs; format: functional; how it was run: as §2
[12] = test system: Escherichia coli; assay: Antibacterial activity against NDM-1 producing multi-drug resistant Escherichia coli NMI 3371/16 ST101 assessed as reduction in microbial growth incubated for 20 hrs; format: functional; settings: NMI 3371/16 ST101, 20 h; how it was run: as §1
[13] = test system: Staphylococcus aureus; assay: Antibacterial activity against Staphylococcus aureus ATCC 29213 assessed as reduction in microbial growth incubated for 20 hrs; format: functional; how it was run: as §2
[14] = Hemolytic activity against RBC (unknown origin) at 100 uM; format: ADME, cell-based, Erythrocyte; settings: red blood cells (erythrocytes); read-out: Activity
[15] = test system: Pseudomonas aeruginosa; assay: Antibacterial activity against Pseudomonas aeruginosa PAO1 assessed as reduction in microbial growth incubated for 20 hrs; format: functional; how it was run: as §2
[16] = test system: Escherichia coli; assay: Antibacterial activity against Escherichia coli ATCC 25922 assessed as reduction in microbial growth incubated for 20 hrs; format: functional; how it was run: as §1
[17] = test system: Escherichia coli; assay: Antibacterial activity against multi-drug resistant Escherichia coli NMI 3898/15 assessed as reduction in microbial growth incubated for 20 hrs; format: functional; how it was run: as §1
[18] = Ratio of MIC for Escherichia coli lacking functional SbmA to MIC for Escherichia coli ATCC 25922
[19] = Ratio of MIC for Escherichia coli ATCC 25922 to MIC against Escherichia coli NMI 3898/15; format: functional
[20] = ATCC 19606 = CIP 70.34 = JCM 6841, 20 h

Compound	MIC ([1]; NMI 3548/14, 20 h)	MIC [2]	MIC [3]	MIC [4, 20]	MIC ([5]; NMI 2697/14, 20 h)	MIC ([6]; NMI 506/17, 20 h)	MIC [7]	MIC ([8]; ATCC 13883, 20 h)	MIC ([9]; NMI 3081/09, 20 h)	MIC ([10]; ATCC 27853, 20 h)	MIC ([11]; NMI 3658/17, 20 h)	MIC [12]	MIC ([13]; ATCC 29213, 20 h)	hemolysis at 100 µM [14]	MIC ([15]; PAO1, 20 h)	MIC ([16]; ATCC 25922, 20 h)	MIC ([17]; NMI 3898/15, 20 h)	Ratio [18]	other results
CC[C@@H](C)[C@@H](NC(=O)[C@@H](CCCCN)NC(=O)[C@@H]([C@H](C)CC)N(C(=O)[C@@H](CCCNC(=N)N)NC(=O)CCCCCNC(=O)[C@H](N)CCCNC(=N)N)C(=O)[C@@H](CCCNC(=N)N)NC(=O)CCCCCNC(=O)[C@H](N)CCCNC(=N)N)C(=O)N[C@H](CC(C)C)C(=O)N[C@H](Cc1ccccc1)C(=O)N[C@H](CCC(N)=O)C(=O)N[C@H](CC(N)=O)C(=O)N[C@H](CCCNC(=N)N)C(=O)N[C@H](CCCNC(=N)N)C(=O)N[C@H](CCSC)C(=O)N[C@H](CCCCN)C(=O)N[C@H](Cc1c[nH]c2ccccc12)C(=O)N[C@H](CCCCN)C(=O)N[C@H](CCCCN)C(N)=O	1 µg/mL	2 µg/mL	1 to 2 µg/mL	2 µg/mL	16 µg/mL	4 µg/mL	2 µg/mL	4 µg/mL	16 µg/mL	2 µg/mL	2 µg/mL	2 µg/mL	2 to 4 µg/mL	< 1%	1 µg/mL	2 to 4 µg/mL	2 µg/mL		
CC[C@@H](C)[C@@H](NC(=O)[C@H]1CCCN1C(=O)[C@@H](CCCNC(=N)N)NC(=O)[C@H]1CCCN1C(=O)[C@@H](Cc1cnc[nH]1)NC(=O)[C@@H](CO)NC(=O)[C@H](NC(=O)[C@H]1CCCN1C(=O)[C@@H](CCCNC(=N)N)NC(=O)[C@H]1CCCN1C(=O)[C@@H](CO)NC(=O)[C@@H](Cc1ccc(O)cc1)NC(=O)[C@H]1CCCN1C(=O)[C@@H](CCCNC(=N)N)NC(=O)[C@H]1CCCN1C(=O)[C@@H](CCCNC(=N)N)NC(=O)CCCCCNC(=O)[C@H](N)CCCNC(=N)N)[C@H](C)O)C(=O)N[C@H](CCCNC(=N)N)C(=O)N[C@@H](C(=O)N[C@H](CS)C(=O)N[C@@H](C(=O)N[C@H](CS)C(=O)N[C@H](C)C(=O)N[C@@H](C(=O)N[C@H](C)C(=O)N[C@H](CS)C(=O)N[C@@H](C(=O)N[C@@H](CS)C(=O)N[C@@H](C(N)=O)[C@H](C)O)[C@H](C)O)[C@H](C)O)[C@H](C)O)C(C)C	64 µg/mL			> 64 µg/mL	> 64 µg/mL		> 64 µg/mL	8 to 16 µg/mL	> 64 µg/mL				> 64 µg/mL	< 1%	> 64 µg/mL	> 64 µg/mL	> 64 µg/mL	> 16	
CC[C@H](C)[C@H](NC(=O)[C@H](CCCCN)NC(=O)[C@H]([C@@H](C)CC)N(C(=O)[C@H](CCCNC(=N)N)NC(=O)CCCCCNC(=O)[C@@H](N)CCCNC(=N)N)C(=O)[C@H](CCCNC(=N)N)NC(=O)CCCCCNC(=O)[C@@H](N)CCCNC(=N)N)C(=O)N[C@@H](CC(C)C)C(=O)N[C@@H](Cc1ccccc1)C(=O)N[C@@H](CCC(N)=O)C(=O)N[C@@H](CC(N)=O)C(=O)N[C@@H](CCCNC(=N)N)C(=O)N[C@@H](CCCNC(=N)N)C(=O)N[C@@H](CCSC)C(=O)N[C@@H](CCCCN)C(=O)N[C@@H](Cc1c[nH]c2ccccc12)C(=O)N[C@@H](CCCCN)C(=O)N[C@@H](CCCCN)C(=O)N[C@@H](CS)C(=O)N[C@H](C(=O)N[C@@H](CS)C(=O)N[C@H](C(=O)N[C@H](C(=O)N[C@@H](C)C(=O)N[C@@H](CS)C(=O)N[C@@H](C)C(=O)N[C@@H](CS)C(=O)N[C@H](C(N)=O)[C@@H](C)O)[C@@H](C)O)[C@@H](C)O)[C@@H](C)O (X3-KILFQNRRMKWKKCTCTTACACT-NH2)	8 to 16 µg/mL			16 to 32 µg/mL	≥ 64 µg/mL		64 µg/mL	> 64 µg/mL	16 µg/mL				> 64 µg/mL	< 1%	32 µg/mL	64 µg/mL	32 µg/mL		
CC[C@H](C)[C@H](NC(=O)[C@@H]1CCCN1C(=O)[C@H](CCCNC(=N)N)NC(=O)[C@@H]1CCCN1C(=O)[C@H](Cc1cnc[nH]1)NC(=O)[C@H](CO)NC(=O)[C@@H](NC(=O)[C@@H]1CCCN1C(=O)[C@H](CCCNC(=N)N)NC(=O)[C@@H]1CCCN1C(=O)[C@H](CO)NC(=O)[C@H](Cc1ccc(O)cc1)NC(=O)[C@@H]1CCCN1C(=O)[C@H](CCCNC(=N)N)NC(=O)[C@@H]1CCCN1C(=O)[C@H](CCCNC(=N)N)NC(=O)CCCCCNC(=O)[C@@H](N)CCCNC(=N)N)[C@@H](C)O)C(=O)N[C@@H](CCCNC(=N)N)C(=O)N[C@H](C(=O)N[C@@H](CS)C(=O)N[C@H](C(=O)N[C@@H](CS)C(=O)N[C@@H](C)C(=O)N[C@H](C(=O)N[C@@H](C)C(=O)N[C@@H](CS)C(=O)N[C@H](C(=O)N[C@@H](CS)C(=O)N[C@H](C(N)=O)[C@@H](C)O)[C@@H](C)O)[C@@H](C)O)[C@@H](C)O)C(C)C	1 to 2 µg/mL	1 µg/mL	1 µg/mL	64 µg/mL	32 µg/mL	> 64 µg/mL	> 64 µg/mL	2 to 4 µg/mL	8 µg/mL	> 64 µg/mL	32 µg/mL	0.5 µg/mL	> 64 µg/mL	< 1%	> 64 µg/mL	4 µg/mL	4 µg/mL	> 16	Ratio [19]: 2 to 8
COLISTIN							0.5 µg/mL												MIC [1]: 4 µg/mL; MIC ([4]; ATCC 19606 = CIP 70.34 = JCM 6841): 0.25 µg/mL; MIC [5]: > 16 µg/mL; MIC [6]: > 16 µg/mL; MIC [8]: 2 to 4 µg/mL; MIC [9]: 0.25 to 1 µg/mL; MIC [10]: 0.25 µg/mL; MIC [11]: > 16 µg/mL; MIC [13]: > 16 µg/mL; MIC [15]: 0.5 µg/mL; MIC [16]: 0.125 to 0.5 µg/mL; MIC [17]: 2 to 4 µg/mL
CC[C@H](C)[C@H](NC(=O)[C@H](CCCCN)NC(=O)[C@H]([C@@H](C)CC)N(C(=O)[C@H](CCCNC(=N)N)NC(=O)CCCCCNC(=O)[C@@H](N)CCCNC(=N)N)C(=O)[C@H](CCCNC(=N)N)NC(=O)CCCCCNC(=O)[C@@H](N)CCCNC(=N)N)C(=O)N[C@@H](CC(C)C)C(=O)N[C@@H](Cc1ccccc1)C(=O)N[C@@H](CCC(N)=O)C(=O)N[C@@H](CC(N)=O)C(=O)N[C@@H](CCCNC(=N)N)C(=O)N[C@@H](CCCNC(=N)N)C(=O)N[C@@H](CCSC)C(=O)N[C@@H](CCCCN)C(=O)N[C@@H](Cc1c[nH]c2ccccc12)C(=O)N[C@@H](CCCCN)C(=O)N[C@@H](CCCCN)C(N)=O	4 to 8 µg/mL			8 µg/mL	> 64 µg/mL		8 µg/mL	64 µg/mL	> 64 µg/mL				32 to 64 µg/mL	< 1%	8 µg/mL	8 µg/mL	16 µg/mL		
